{"source": "paper PMC3517184", "about": "(Bioorganic & medicinal chemistry, 2012)", "key": {"TLR7/8": {"test_system": "TLR7/8", "assay": "TLR specificity test, NO production induced by R848 in RAW 264.7 cells", "format": "cell-based, murine", "conditions": "0.6 μM"}, "[1]": {"test_system": "LPS-induced activation of NF-κB", "assay": "NF-κB dual luciferase reporter assay in BV-2 microglial cells", "format": "cell-based", "in_short": "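NF-κB dual-luciferase reporter BV-2 microglia are kept in DMEM with 10% FBS, penicillin, streptomycin and puromycin (3 μg/mL). After 24 h seeding, medium is switched to Opti-MEM with 0.5% FBS. Test compound is added, then LPS at 200 ng/mL for 24 h. Dual-Glo luminescence is read, and the firefly/Renilla ratio is taken as NF-κB activity.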"}, "TLR3": {"molecular_target": "T1, TLR3 (Mus musculus, UniProt Q99MB1)", "T1 sequence (Q99MB1 26-905)": "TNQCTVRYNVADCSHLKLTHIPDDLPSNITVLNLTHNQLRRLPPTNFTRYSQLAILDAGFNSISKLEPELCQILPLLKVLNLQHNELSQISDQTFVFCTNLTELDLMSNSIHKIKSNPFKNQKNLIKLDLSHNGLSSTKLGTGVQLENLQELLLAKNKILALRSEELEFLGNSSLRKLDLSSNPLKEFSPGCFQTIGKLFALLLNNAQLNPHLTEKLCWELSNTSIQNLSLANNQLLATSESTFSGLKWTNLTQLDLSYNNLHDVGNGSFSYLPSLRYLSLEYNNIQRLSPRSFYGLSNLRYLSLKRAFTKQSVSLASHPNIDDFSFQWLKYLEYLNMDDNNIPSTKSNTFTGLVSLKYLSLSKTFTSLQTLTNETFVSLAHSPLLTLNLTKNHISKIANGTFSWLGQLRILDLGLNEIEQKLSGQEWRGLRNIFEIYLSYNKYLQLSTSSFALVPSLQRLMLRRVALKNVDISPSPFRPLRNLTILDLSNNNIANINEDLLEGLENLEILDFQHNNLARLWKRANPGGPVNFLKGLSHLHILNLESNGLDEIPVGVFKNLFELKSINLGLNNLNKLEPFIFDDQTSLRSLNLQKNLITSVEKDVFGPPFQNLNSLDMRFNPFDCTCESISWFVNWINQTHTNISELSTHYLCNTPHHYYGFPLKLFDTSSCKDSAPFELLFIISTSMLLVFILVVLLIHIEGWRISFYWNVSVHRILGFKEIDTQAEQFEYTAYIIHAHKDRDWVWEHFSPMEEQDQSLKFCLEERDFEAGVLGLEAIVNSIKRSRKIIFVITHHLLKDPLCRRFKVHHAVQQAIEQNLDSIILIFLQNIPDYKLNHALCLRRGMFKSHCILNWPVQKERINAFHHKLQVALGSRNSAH", "assay": "TLR specificity test, NO production induced by poly", "format": "cell-based, murine", "conditions": "0.6 μM, RAW 264.7 cells, poly(I:C)"}, "TLR2/TLR6 heterodimer": {"molecular_target": "TLR2/TLR6 heterodimer (Mus musculus, UniProt Q9EPW9+Q9QUN7)", "sequence (Q9QUN7 25-784)": "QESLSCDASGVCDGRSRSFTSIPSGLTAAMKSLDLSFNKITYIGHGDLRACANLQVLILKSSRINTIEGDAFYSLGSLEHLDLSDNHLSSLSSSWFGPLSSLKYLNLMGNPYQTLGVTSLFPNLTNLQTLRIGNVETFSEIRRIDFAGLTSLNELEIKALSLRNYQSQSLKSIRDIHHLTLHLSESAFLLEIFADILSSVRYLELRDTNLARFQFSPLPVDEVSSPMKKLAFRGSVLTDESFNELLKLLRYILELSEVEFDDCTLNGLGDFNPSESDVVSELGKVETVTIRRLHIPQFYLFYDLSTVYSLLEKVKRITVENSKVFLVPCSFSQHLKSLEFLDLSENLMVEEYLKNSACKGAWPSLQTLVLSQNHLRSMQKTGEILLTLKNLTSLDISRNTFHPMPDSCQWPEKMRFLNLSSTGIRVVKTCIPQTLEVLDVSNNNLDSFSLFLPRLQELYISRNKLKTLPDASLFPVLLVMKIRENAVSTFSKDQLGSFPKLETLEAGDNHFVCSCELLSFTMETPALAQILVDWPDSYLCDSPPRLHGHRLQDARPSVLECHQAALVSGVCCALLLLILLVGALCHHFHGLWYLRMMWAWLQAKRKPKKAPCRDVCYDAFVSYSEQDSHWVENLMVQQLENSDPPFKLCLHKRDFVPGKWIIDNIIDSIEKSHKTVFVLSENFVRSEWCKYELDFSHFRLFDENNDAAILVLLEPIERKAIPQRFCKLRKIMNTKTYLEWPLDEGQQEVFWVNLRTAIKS", "sequence (Q9EPW9 28-795)": "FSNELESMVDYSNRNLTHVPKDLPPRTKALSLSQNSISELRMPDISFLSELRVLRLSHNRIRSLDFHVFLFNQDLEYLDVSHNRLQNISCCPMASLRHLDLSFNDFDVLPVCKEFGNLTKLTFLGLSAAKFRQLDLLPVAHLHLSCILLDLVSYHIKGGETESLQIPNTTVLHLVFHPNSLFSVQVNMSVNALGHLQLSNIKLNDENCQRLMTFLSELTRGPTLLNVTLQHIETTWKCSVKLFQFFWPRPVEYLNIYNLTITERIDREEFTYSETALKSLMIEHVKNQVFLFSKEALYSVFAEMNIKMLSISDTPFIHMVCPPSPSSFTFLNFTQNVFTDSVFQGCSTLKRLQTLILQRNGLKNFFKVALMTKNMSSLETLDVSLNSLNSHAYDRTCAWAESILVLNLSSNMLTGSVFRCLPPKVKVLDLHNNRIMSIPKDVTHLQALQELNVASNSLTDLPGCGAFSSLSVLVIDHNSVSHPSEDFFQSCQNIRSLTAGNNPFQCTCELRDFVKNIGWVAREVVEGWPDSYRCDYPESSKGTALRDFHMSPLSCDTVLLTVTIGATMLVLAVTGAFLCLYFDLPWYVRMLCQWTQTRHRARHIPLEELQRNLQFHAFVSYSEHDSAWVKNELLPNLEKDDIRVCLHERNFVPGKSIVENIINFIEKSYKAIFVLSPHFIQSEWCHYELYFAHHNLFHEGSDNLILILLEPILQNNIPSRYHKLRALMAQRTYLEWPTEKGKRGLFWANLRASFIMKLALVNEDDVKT", "assay": "TLR specificity test, NO production induced by FSL-1 in RAW 264.7 cells", "format": "cell-based, murine", "conditions": "0.6 μM"}, "cell viability": {"test_system": "cell viability", "assay": "WST-1 cell viability / toxicity assay", "format": "cell-based", "conditions": "up to 10.0 μM", "in_short": "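Cells are seeded at 2×10^4 per well and cultured 24 h at 37°C, then moved to serum-free medium with vehicle or test compound at various concentrations for 24 h. Premixed WST-1 reagent is added, and after 30 min at 37°C absorbance is read at 490 nm.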"}, "TLR1/TLR2": {"molecular_target": "TLR1/TLR2 (Mus musculus, UniProt Q9EPQ1+Q9QUN7)", "sequence (Q9EPQ1 26-795)": "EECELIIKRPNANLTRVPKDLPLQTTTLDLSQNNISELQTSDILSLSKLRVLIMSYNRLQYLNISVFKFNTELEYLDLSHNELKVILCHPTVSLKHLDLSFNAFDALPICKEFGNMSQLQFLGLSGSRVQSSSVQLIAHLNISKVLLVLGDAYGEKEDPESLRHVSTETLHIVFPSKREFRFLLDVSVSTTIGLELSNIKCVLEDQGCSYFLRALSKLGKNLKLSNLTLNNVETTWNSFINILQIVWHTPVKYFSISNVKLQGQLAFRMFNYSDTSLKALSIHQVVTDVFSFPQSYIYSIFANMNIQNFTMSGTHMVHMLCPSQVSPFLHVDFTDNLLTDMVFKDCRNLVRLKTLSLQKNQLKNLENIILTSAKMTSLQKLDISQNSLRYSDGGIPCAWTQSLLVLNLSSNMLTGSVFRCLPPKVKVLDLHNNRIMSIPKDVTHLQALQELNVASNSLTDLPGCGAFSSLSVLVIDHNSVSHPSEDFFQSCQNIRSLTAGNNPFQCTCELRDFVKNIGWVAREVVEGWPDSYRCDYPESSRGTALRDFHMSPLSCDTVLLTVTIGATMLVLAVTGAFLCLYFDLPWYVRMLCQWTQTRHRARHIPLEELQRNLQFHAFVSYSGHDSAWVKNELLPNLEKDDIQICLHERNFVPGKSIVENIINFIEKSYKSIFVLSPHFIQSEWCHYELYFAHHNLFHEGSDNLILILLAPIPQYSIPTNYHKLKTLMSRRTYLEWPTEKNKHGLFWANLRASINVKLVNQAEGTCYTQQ", "sequence (Q9QUN7 25-784)": "as the sequence (Q9QUN7 25-784) above", "assay": "TLR specificity test, NO production induced by Pam3CSK4 in RAW 264.7 cells", "format": "cell-based, murine", "conditions": "0.6 μM"}, "[2]": {"test_system": "LPS-induced NO production in RAW 264.7 macrophage cells", "assay": "Inhibition of LPS-induced NO production in RAW 264.7 macrophage cells", "format": "cell-based, murine"}, "[3]": {"test_system": "LPS-induced IL-1β production", "assay": "LPS-induced IL-1β production in RAW 264.7 cells", "format": "cell-based, murine", "conditions": "ELISA", "in_short": "(§1)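 RAW 264.7 macrophages are grown in RPMI 1640 with 10% FBS, penicillin and streptomycin at 37°C and 5% CO2. Cells are pretreated with or without LPS, then given test compound (10 mM DMSO stock). After 24 h, supernatants are clarified and cells are lysed, with both stored at −80°C. ELISA measures TNF-α in medium and IL-1β in lysate, with IL-1β normalized to total protein.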"}, "[4]": {"test_system": "LPS-induced TNF-α production", "assay": "LPS-induced TNF-α production in RAW 264.7 cells", "format": "cell-based, murine", "conditions": "ELISA", "in_short": "as §1"}}}
{"smiles": "COC(=O)C(=Cc1ccccc1[N+](=O)[O-])C(=O)OC", "note": "[Compound 1, Dimethyl 2-(2-nitrobenzylidene)malonate]", "values": [{"measurement": "inhibition of TLR7/8 signaling (NO production)", "setting": "TLR7/8", "result": "negligible inhibition"}, {"measurement": "IC50", "setting": "[1]; Mus musculus, BV-2, 24 h, read-out: IC50, inhibition of LPS-induced NF-κB reporter activity", "result": "5.92 ± 0.14", "unit": "µM"}, {"measurement": "inhibition of TLR3 signaling (NO production)", "setting": "TLR3", "result": "negligible inhibition"}, {"measurement": "effect on signal via TLR2/TLR6 heterodimer (NO production)", "setting": "TLR2/TLR6 heterodimer", "result": "reduced the signal"}, {"measurement": "cytotoxicity (WST-1 toxicity assay)", "setting": "cell viability", "result": "did not show significant toxicity"}, {"measurement": "inhibition of TLR1/TLR2 signaling (NO production)", "setting": "TLR1/TLR2", "result": "negligible inhibition"}]}
{"smiles": "COC(=O)C(=Cc1ccccc1)C(=O)OC", "note": "[Compound 2, Dimethyl 2-benzylidenemalonate]", "values": [{"measurement": "decrease of activity relative to 1 (NO production)", "setting": "[2]; absence of any substituent on the benzene ring", "result": "greater than 2 fold"}]}
{"smiles": "COC(=O)C(Cc1ccccc1[N+](=O)[O-])C(=O)OC", "note": "[Compound 22, Dimethyl 2-(2-nitrobenzyl) malonate]", "values": [{"measurement": "effect on LPS-induced NF-κB activation", "setting": "[1]; BV-2 cells, concentrations up to 10 μM", "result": "did not alter"}, {"measurement": "inhibition of LPS-induced NO production", "setting": "[2]; RAW 264.7 cells, at the tested concentrations (Figure 1A)", "result": "negligible inhibition"}, {"measurement": "effect on IL-1β production", "setting": "[3]", "result": "did not affect"}, {"measurement": "effect on TNF-α production", "setting": "[4]", "result": "did not affect"}]}
